Data reported in ChEMBL document CHEMBL1121767, “Synthesis and in vitro antimicrobial property of o-carborane derivatives” (1981).
In brackets after ≈: the same amount, converted by molar mass.

What was measured:
Candida albicans = experiment: In vitro antifungal activity against Candida albicans; assay type: functional
Method in brief: (§1)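 Clinical isolates kept on Sabouraud's dextrose agar at 28 °C. Inocula at 1 × 10^5 CFU/mL: C. albicans yeast cells grown 48 h in Sabouraud's dextrose broth; A. fumigatus and T. asteroides conidia grown 14 days in that broth with 0.1% Tween 80. Microtiter twofold dilution in Sabouraud's dextrose broth, 100 to […] µg/mL, methanol ≤2%. Sealed, 37 °C, 48 h. MIC is the lowest concentration without visible growth.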

Trichophyton benhamiae = experiment: In vitro antifungal activity against Trichophyton asteroides; assay type: functional, tricophyton asteroides; method in brief: as §1
Aspergillus fumigatus = experiment: In vitro antifungal activity against Aspergillus fumigatus; assay type: functional; method in brief: as §1

MIC (Candida albicans) [µg/mL] | MIC (Trichophyton benhamiae) [µg/mL] | MIC (Aspergillus fumigatus) [µg/mL] | SMILES
3.1 (≈ 8.99 µM) | < 0.1 | 3.1 (≈ 8.99 µM) | Clc1ccccc1C(c1ccccc1)(c1ccccc1)n1ccnc1 [CLOTRIMAZOLE]
1.6 (≈ 1.73 µM) | 3.1 (≈ 3.35 µM) | 3.1 (≈ 3.35 µM) | C[C@@H]1[C@H](O)[C@@H](C)/C=C/C=C/C=C/C=C/C=C/C=C/C=C/[C@H](O[C@@H]2O[C@H](C)[C@@H](O)[C@H](N)[C@@H]2O)C[C@@H]2O[C@](O)(C[C@@H](O)C[C@@H](O)[C@H](O)CC[C@@H](O)C[C@@H](O)CC(=O)O[C@H]1C)C[C@H](O)[C@H]2C(=O)O [AMPHOTERICIN B]
